These results are taken from ChEMBL document CHEMBL1154946, “Synthetic atpenin analogs: Potent mitochondrial inhibitors of mammalian and fungal succinate-ubiquinone oxidoreductase” (Bioorg Med Chem Lett, 2010).

Active and inactive are the calls of the source. The calls are words filed in the database; no cut-off is given here.

Assay [1] concerns Parastagonospora nodorum. Kind of assay: Antifungal activity against Septoria nodorum at 200 ppm by whole plant assay. In kind it is functional, organism-based.
Assay [2] can be described thus: Inhibition of Septoria nodorum sub-mitochondrial membrane SQR assessed as ubiquinol-dependent reduction of DCIP after 10 mins by spectrophotometry. Details: species or system Parastagonospora nodorum. The method, boiled down:
(§1)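 Complex II (SQR) activity in sub-mitochondrial membranes from bovine heart or Septoria nodorum, run in plate format. 20 mM succinate serves as electron donor, with decyl ubiquinone as acceptor and DCIP as terminal dye acceptor. The reaction is started by adding succinate and runs 10 min. Read-out is spectrophotometric, giving IC50.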

Assay [3] in a line: Inhibition of bovine heart sub-mitochondrial membrane SQR assessed as ubiquinol-dependent reduction of DCIP after 10 mins by spectrophotometry. Details: species or system Bos taurus. The method, boiled down:
as §1

The subject of assay [4] is Parastagonospora nodorum. Kind of assay: Antifungal activity against Septoria nodorum at 200 ppm. Format: functional, organism-based.

What is called IC50 is the concentration at which inhibition is half-maximal. Take `COc1nc(O)c(C(=O)C(c2ccccc2)c2ccccc2)c(O)c1OC`: the outcome in assay [1] and in assay [4] was inactive. Also, the half-maximal inhibitory concentration (IC50) is more than 30000 nM in assay [2] and 630 nM in assay [3].
Regarding `CCCCC(C)C(=O)c1c(O)nc(OC)c(OC)c1O` (stereo not drawn), the outcome in assay [1] and in assay [4] was inactive. For the same compound, the IC50 amounted to 122 nM in assay [2] and 20 nM in assay [3].
For the compound `COc1nc(O)c(C(=O)C2CCCCC2)c(O)c1OC`, the outcome in assay [1] and in assay [4] was inactive. The IC50 in assay [2] was 1780 nM; in assay [3], 127 nM.
For the compound `COc1[nH]cc(C(=O)c2ccc(Oc3ccccc3)cc2)c(=O)c1OC`, the result in assay [1] and in assay [4] was inactive. The IC50 worked out at 4080 nM in assay [2] and 492 nM in assay [3].
As for `CCCCCCCCCC(C)C(=O)c1c(O)nc(OC)c(OC)c1O` (stereo not drawn), the result in assay [1] and in assay [4] was inactive. Besides, the IC50 in assay [2] worked out at 4 nM; in assay [3], 3 nM.
Turning to `COc1nc(O)c(C(=O)C(C)CCC=C(C)C)c(O)c1OC` (stereo not drawn), the outcome in assay [1] and in assay [4] was inactive. The concentration for half-maximal inhibition (IC50) was 51 nM in assay [2] and 5 nM in assay [3].
For `COc1[nH]cc(C(=O)c2ccccc2Cl)c(=O)c1OC`, the result in assay [1] and in assay [4] was inactive. In addition, the IC50 in assay [2] and in assay [3] was more than 30000 nM in each case.
In the case of `COc1nc(OC(C)=O)c(C(=O)c2ccc(Cl)cc2)c(OC(C)=O)c1OC`, the result in assay [1] and in assay [4] was inactive. Moreover, the IC50 in assay [2] and in assay [3] was more than 30000 nM each time.
As for `COc1[nH]c(C)c(C(=O)c2ccc(Cl)cc2)c(=O)c1OC`, the outcome in assay [1] and in assay [4] was inactive. In addition, the IC50 in assay [2] worked out at 14000 nM; in assay [3], 13800 nM.
In the case of `O=C(Nc1ccccc1-c1ccc(Cl)cc1)c1cccnc1Cl` [BOSCALID], the figures for the IC50 in assay [2] and in assay [3] were 245 nM and 1790 nM, respectively.
Take `COc1nc(O)c(C(=O)C(C)c2ccccc2)c(O)c1OC` (stereo not drawn): the result in assay [1] and in assay [4] was inactive. Also, the values for the IC50 in assay [2] and in assay [3] were 299 nM and 8 nM, respectively.
Turning to `COc1[nH]cc(C(=O)c2cccc(Cl)c2)c(=O)c1OC`, the result in assay [1] and in assay [4] was inactive. Moreover, the values for the IC50 in assay [2] and in assay [3] were more than 30000 nM and 6560 nM, respectively.
For the compound `COc1[nH]cc(C(=O)c2cccc(Oc3ccccc3)c2)c(=O)c1OC`, the outcome in assay [1] and in assay [4] was inactive. For the same compound, the results for the IC50 in assay [2] and in assay [3] were 2980 nM and 454 nM, respectively.
With `CCC(C)C(=O)c1c(O)nc(OC)c(OC)c1O` (stereo not drawn), the result in assay [1] and in assay [4] was inactive. The IC50 worked out at 2580 nM in assay [2] and 96 nM in assay [3].
Regarding `CCC(C)C(=O)c1c[nH]c(OC)c(OC)c1=O` (stereo not drawn), the result in assay [1] and in assay [4] was inactive. Moreover, the IC50 in assay [2] and in assay [3] was more than 30000 nM in each case.
With `COc1nc(O)c(C(=O)c2cccc(Oc3ccccc3)c2)c(O)c1OC`, the result in assay [1] and in assay [4] was inactive. Also, the IC50 came out at 2330 nM in assay [2] and 112 nM in assay [3].
Consider `COc1[nH]c(Br)c(C(=O)c2ccc(Cl)cc2)c(=O)c1OC`, for which the outcome in assay [1] and in assay [4] was inactive. Further, the IC50 in assay [2] was determined as 1940 nM; in assay [3] it was 1270 nM.
`COc1nc(OS(C)(=O)=O)c(C(=O)c2ccc(Cl)cc2)c(OS(C)(=O)=O)c1OC`: the result in assay [1] and in assay [4] was inactive. For the same compound, the IC50 in assay [2] and in assay [3] was more than 30000 nM throughout.
Consider `CCCCC(CC)C(=O)c1c(O)nc(OC)c(OC)c1O` (stereo not drawn), for which the outcome in assay [1] and in assay [4] was inactive. In addition, the IC50 came out at 234 nM in assay [2] and 125 nM in assay [3].
`COc1ccc(C(=O)c2c[nH]c(OC)c(OC)c2=O)cc1`: the result in assay [1] and in assay [4] was inactive. The IC50 in assay [2] and in assay [3] was more than 30000 nM in each case.
For `COc1[nH]cc(C(=O)c2ccc(Cl)cc2)c(=O)c1OC`, the outcome in assay [1] and in assay [4] was inactive. Further, the IC50 in assay [2] was 26700 nM; in assay [3], 3400 nM.
`COc1[nH]cc(C(=O)c2ccc(-c3ccccc3)cc2)c(=O)c1OC`: the result in assay [1] and in assay [4] was inactive. The results for the IC50 in assay [2] and in assay [3] were 2750 nM and 795 nM, respectively.
For the compound `COc1nc(O)c(C(=O)C(C)Cc2ccc(C(C)(C)C)cc2)c(O)c1OC` (stereo not drawn), the outcome in assay [1] and in assay [4] was inactive. Also, the values for the IC50 in assay [2] and in assay [3] were 24 nM and 8 nM, respectively.
On to `COc1nc(O)c(C(=O)c2ccc(Cl)cc2)c(O)c1OC`, for which the outcome in assay [1] and in assay [4] was inactive. For the same compound, the IC50 in assay [2] is more than 30000 nM; in assay [3] it was 326 nM.
With `COc1[nH]cc(C(=O)c2ccc3ccccc3c2)c(=O)c1OC`, the result in assay [1] and in assay [4] was inactive. Further, the figures for the IC50 in assay [2] and in assay [3] were 20700 nM and 12800 nM, respectively.
On to `COc1[nH]c(=O)c(C(=O)[C@@H](C)C[C@H](C)[C@@H](Cl)CCl)c(O)c1OC` [ATPENIN A5], for which the IC50 in assay [2] was 11 nM; in assay [3], 4 nM.
With `COc1[nH]c(OC)c(C(=O)c2ccc(Cl)cc2)c(=O)c1OC`, the outcome in assay [1] and in assay [4] was inactive. In addition, the IC50 in assay [2] and in assay [3] was more than 30000 nM each time.
As to `COc1[nH]cc(C(=O)c2ccccc2Oc2ccccc2)c(=O)c1OC`, the outcome in assay [1] and in assay [4] was inactive. For the same compound, the IC50 in assay [2] and in assay [3] was more than 30000 nM in each case.
